Legend:
Assay type in all cases: functional
[1] = tested on: Mycobacterium tuberculosis; experiment: Antitubercular activity against PAS/INH/EMB/RMP-resistant Mycobacterium tuberculosis Spec.210 assessed as fractional inhibitory concentration index in presence of 1/2 x MIC isoniazid incubated for 14 days by MABA method; settings: time 14 day
How it was run: (§1)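 Interaction analysis in Middlebrook 7H9 with 10% OADC. Combination MICs came from mixing the derivative (1 to 1/32 MIC) with the reference drug at 1/2 MIC, and the reverse, after 14 days at 37 °C with McFarland 1 inoculum. FICI was calculated from the combination MIC values and the MICs alone.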

[2] = tested on: Mycobacterium tuberculosis; experiment: Antitubercular activity against PAS/INH/EMB/RMP-resistant Mycobacterium tuberculosis Spec.210 assessed as fractional inhibitory concentration index in presence of 1/2 x MIC streptomycin incubated for 14 days by MABA method; settings: time 14 day; how it was run: as §1
[3] = tested on: Mycobacterium tuberculosis; experiment: Antitubercular activity against INH-resistant Mycobacterium tuberculosis Spec.800 harboring InhA promoter mutation assessed as fractional inhibitory concentration index in presence of 1/2 x MIC streptomycin incubated for 14 days by MABA method; settings: time 14 day; how it was run: as §1
[4] = tested on: Mycobacterium tuberculosis; experiment: Antitubercular activity against PAS/INH/EMB/RMP-resistant Mycobacterium tuberculosis Spec.210 assessed as reduction in bacterial growth incubated for 14 days in presence of 1/2 x MIC rifampicin by MABA method; settings: Mycobacterium tuberculosis, 210, 336 h; time 14 day
How it was run: (§2)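 Checkerboard-style combination in Middlebrook 7H9 broth with 10% OADC. The test derivative was varied from 1 to 1/32 of its MIC, and the reference drug was fixed at 1/2 its own MIC. Single-agent MICs were determined first by MABA. Samples of 4 ml received inoculum at 1 McFarland and were incubated 14 days at 37 °C. The endpoint was the lowest derivative concentration that inhibited growth.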

[5] = tested on: Mycobacterium tuberculosis; experiment: Antitubercular activity against PAS/INH/EMB/RMP-resistant Mycobacterium tuberculosis Spec.210 assessed as reduction in bacterial growth incubated for 14 days in presence of 1/2 x MIC ethambutol by MABA method; settings: Mycobacterium tuberculosis, 210, 336 h; time 14 day; how it was run: as §2
[6] = tested on: Mycobacterium tuberculosis; experiment: Antitubercular activity against INH-resistant Mycobacterium tuberculosis Spec.800 assessed as reduction in bacterial growth incubated for 14 days in presence of 1/2 x MIC isoniazid by MABA method; settings: Mycobacterium tuberculosis, 800, 336 h; time 14 day
How it was run: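 Checkerboard-type combination in Middlebrook 7H9 with 10% OADC. The test derivative at 1 to 1/32 of its MIC alone was mixed with the reference drug fixed at 1/2 its MIC. 4 ml samples were inoculated with McFarland 1 suspension and incubated 14 days at 37 °C. MIC is the lowest derivative concentration in combination that inhibited growth in liquid medium.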

[7] = tested on: Mycobacterium tuberculosis; experiment: Antitubercular activity against INH-resistant Mycobacterium tuberculosis Spec.800 assessed as streptomycin MIC incubated for 14 days in presence of streptomycin by MABA method; settings: Mycobacterium tuberculosis, 800, 336 h; time 14 day
How it was run: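 In Middlebrook 7H9 with 10% OADC, the reference drug (INH, RMP, SM or EMB) at 1 to 1/32 of its MIC alone was mixed with the test derivative fixed at 1/2 its MIC. 4 ml samples were inoculated with McFarland 1 suspension and incubated 14 days at 37 °C. MIC is the lowest drug concentration in combination that inhibited growth.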

[8] = tested on: Mycobacterium tuberculosis; experiment: Potency index, Ratio of rifampicin MIC to test compound MIC for antitubercular activity against PAS/INH/EMB/RMP-resistant Mycobacterium tuberculosis Spec.210 assessed as inhibition of microbial growth incubated for 1 week by MABA method; settings: time 1 weeks
[9] = tested on: Mycobacterium tuberculosis; experiment: Potency index, Ratio of streptomycin MIC to test compound MIC for antitubercular activity against PAS/INH/EMB/RMP-resistant Mycobacterium tuberculosis Spec.210 assessed as inhibition of microbial growth incubated for 1 week by MABA method; settings: time 1 weeks
[10] = tested on: Mycobacterium tuberculosis; experiment: Potentiation of rifampcin-induced antimycobacterial activity against INH-resistant Mycobacterium tuberculosis Spec.800 harboring InhA promoter mutation assessed as fold decrease in rifampicin MIC at 1/2X MIC incubated for 14 days in presence of rifampicin by MABA method; settings: time 14 day
How it was run: (§3)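 Combination assay in Middlebrook 7H9 broth with 10% OADC. The reference drug (INH, RMP, SM or EMB) was varied from 1 to 1/32 of its MIC, and the test derivative was fixed at 1/2 its own MIC. Single-agent MICs were determined first by MABA. Inoculum was 1 McFarland, with 14 days of incubation at 37 °C. The endpoint was the lowest reference-drug concentration that inhibited growth.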

[11] = tested on: Mycobacterium tuberculosis; experiment: Potentiation of ethambutol-induced antimycobacterial activity against INH-resistant Mycobacterium tuberculosis Spec.800 harboring InhA promoter mutation assessed as fold decrease in ethambutol MIC at 1/2X MIC incubated for 14 days in presence of ethambutol by MABA method; settings: time 14 day; how it was run: as §3
[12] = tested on: Mycobacterium tuberculosis; experiment: Potentiation of isoniazid-induced antimycobacterial activity against INH-resistant Mycobacterium tuberculosis Spec.800 harboring InhA promoter mutation assessed as fold decrease in isoniazid MIC at 1/2X MIC incubated for 14 days in presence of isoniazid by MABA method; settings: time 14 day; how it was run: as §3

Row | SMILES | fractional inhibitory concentration index (FICI) [1] | fractional inhibitory concentration index (FICI) [2] | fractional inhibitory concentration index (FICI) [3] | MIC [4] [µg/mL] | MIC [5] [µg/mL] | MIC [6] [µg/mL] | MIC [7] [µg/mL] | Ratio [8] | Ratio [9] | fold change (FC) [10] | fold change (FC) [11] | fold change (FC) [12]
1 | COc1ccc(-n2nnnc2Nc2cccc(Br)c2)cc1 | 1.125 | 1.25 | 0.56 | 0.5 | 2 | 16 | 0.5 | 16 | 8 | <=4 | <=4 | <=4
2 | COc1ccc(-n2nnnc2Nc2ccc(Br)cc2)cc1 | 0.625 | 1 | 0.375 | 1 | 2 | 32 | 0.25 | 16 | 8 | – | – | –
